Hit rate of the full screen: of about 360,000 compounds, about 5,400 (1.5%) were called active. This is one part of a sample in which actives are shown more often than they occur.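 The calls were made as follows: active = inhibition above a per-plate cutoff, the mean inhibition of test compounds on that plate plus 3 SD (cut at about 49% in these data); inactive = the rest.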 Where a SMILES comes first, the peptide text is derived from it. The star is where a group is joined. Bz = O=C(c1ccccc1)*
molecular target: Trace amine-associated receptor 1 (Homo sapiens) (UniProt Q96RJ0); assay: blockers of beta-PEA-driven TAAR1 calcium signal – Fluo-8 calcium fluorescence, CHO RD-HGA16 cells, primary screen (AID 624466); conditions: CHO RD-HGA16 TAAR1, Fluo-8 calcium fluorescence, antagonist; at 3 µM; stronger effect = higher value;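 also: 0% = DMSO plus EC80 beta-PEA response and 100% = DMSO alone without agonist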
Sequence (Q96RJ0 whole entry, looked up, the tested form may be a part): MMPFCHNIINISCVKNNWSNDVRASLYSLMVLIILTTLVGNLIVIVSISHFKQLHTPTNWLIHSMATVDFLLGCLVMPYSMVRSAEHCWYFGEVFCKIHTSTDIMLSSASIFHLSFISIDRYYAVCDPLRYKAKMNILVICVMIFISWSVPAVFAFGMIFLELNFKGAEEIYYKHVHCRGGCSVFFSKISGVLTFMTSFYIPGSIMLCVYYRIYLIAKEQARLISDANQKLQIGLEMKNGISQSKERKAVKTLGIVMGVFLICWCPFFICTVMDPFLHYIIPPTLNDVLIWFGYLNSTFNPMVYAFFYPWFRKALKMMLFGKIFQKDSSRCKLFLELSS
Summary of the method: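 Test system: hTAAR1-expressing CHO RD-HGA16 cells, Gα16-coupled; Probe or stimulus: EC80 β-phenethylamine stimulus; Compound dosing: single nominal final test compound concentration of 3 µM; Timing: 140 s kinetic read after compound, 140 s after agonist; Signal: Fluo-8 calcium-sensitive fluorescence; Measure: % inhibition of agonist calcium response; Controls: DMSO and EC80 PEA controls.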

Structure (SMILES)	inhibition
Cc1ccc(Sc2ccc(NC(=O)c3ccc(F)cc3)cc2C#N)cc1	47.8% (inactive)
CCCCC[C@H](C)N1C[C@@H](COCc2ccccc2)Oc2cc(N3CCC[C@@H]3CO)ccc2S1(=O)=O	-12.8% (inactive)
Cc1cc(OC(=O)NCCc2ccc(F)cc2)ccc1F	-10.5% (inactive)
O=C(NCCCn1ccnc1)c1cc2c(s1)CCCC2	-26.6% (inactive)
COc1ccc(Cl)cc1NC(=O)CN(C)C(=O)c1cn(-c2ccccc2)nc1-c1cccs1	12.7% (inactive)
Nc1c(C(=O)Nc2ccc3c(c2)OCCO3)nnn1Cc1ccccc1	10.6% (inactive)
O=C1Nc2ccccc2-n2nnnc2C1N1CCN(c2cccc(C(F)(F)F)n2)CC1 (stereo unspecified)	7.81% (inactive)
CC(C)N(Cc1ccccc1)C(=O)COC(=O)c1cnccn1	-3.08% (inactive)
CC(=O)OCCN(CCCn1c(-c2ccncc2)nc2ccccc21)c1nc(-c2ccc(C)cc2)cs1	53.5% (active)
CCOC(=O)[C@]12CCC=C1N(Cc1ccccc1)C(=O)[C@H](CC(=O)N1CCCC1)C2	-13.9% (inactive)
O=S(=O)(NCC1CCCO1)c1cnc(Cl)c(Cl)c1 (stereo unspecified)	12.4% (inactive)
Cc1cccc(NC(=O)c2ccc(S(=O)(=O)N(C)c3ccccc3)cc2)n1	27.4% (inactive)
NC(Cc1ccccc1)c1csc(Nc2cc(Oc3ccccc3)ncn2)n1 (stereo unspecified)	49.7% (active)
Cc1ccc(SCc2c(C(=O)N/N=C/c3cccnc3)nnn2-c2nonc2N)cc1	63.7% (active)
CCCCNc1cccc2c1S(=O)(=O)N[C@@H](C)CO2	4.47% (inactive)
COc1ccc(CCNC(=O)c2ccccc2OCc2ccccc2)cc1	-1.77% (inactive)
Cn1nccc1/C=N\NC(=O)c1ccc(Cl)cc1	-23% (inactive)
Cc1c(C(=O)NCCCc2ccccc2)cccc1[N+](=O)[O-]	1.14% (inactive)
CCN(CC)C(=O)CCC(=O)Nc1ccc(C(=O)OC)cc1	-5.5% (inactive)
CC1=NNC(=O)C1CCC(=O)N/N=C\c1ccc(Cl)c(Cl)c1 (stereo unspecified)	-10.3% (inactive)
COc1ccc(C(=O)NC(=S)NNC(=O)CCc2ccccc2)cc1	66.2% (active)
Cc1cc(Cl)ccc1OCCCC(=O)Nc1cccc(-n2cnnn2)c1	53% (active)
O=C(NCCN1CCOCC1)c1ccc2c(c1)N(Cc1cccc(Cl)c1)C(=O)c1ccccc1S2(=O)=O	-0.54% (inactive)
O=C(NCCc1ccc(Cl)cc1)C1CCCN1C(=O)NCc1ccccc1 (stereo unspecified)	-9.56% (inactive)
Cc1cccc(NC(=O)C2CCN(S(=O)(=O)c3cccc4cccnc34)CC2)c1	32.8% (inactive)
C=CCC[C@H](CCCCC)OC(=O)/C=C/[C@H](O)[C@@H](O)C[C@@H](O)CC=C	-19.3% (inactive)

Structure (SMILES)	inhibition
Cc1ccc(Cc2c(-c3ccc(Cl)cc3)nc3c4ccccc4ccn23)cc1	-7.64% (inactive)
CSc1ncnc2c1ncn2CC(=O)C1CCC2C3CCC4=CC(=O)CCC4(C)C3CCC12C (stereo unspecified)	61.8% (active)
O=C(C(=O)N1CCC(CNS(=O)(=O)Cc2ccccc2)CC1)c1cc2ccccc2o1	-11.1% (inactive)
O=C(NC(Cc1ccccc1)C(=O)N1CCCC1C(=O)O)c1ccccc1 (stereo not drawn) (Bz-Phe-Pro-OH; configuration not given here)	-24.6% (inactive)
CC(C)(C)c1ccc(CN2C(=O)c3ccccc3S2(=O)=O)cc1	8.91% (inactive)
CCOc1ccc(CNC(=O)CCC(=O)N2CCSc3ccccc32)cc1	-0.53% (inactive)
CCCCNC(=O)CSc1nc2ccc(NC(=O)CSc3nnc(COc4ccccc4C)n3C)cc2s1	23.6% (inactive)
Cc1ccccc1NC(=O)Cc1nc(COC(=O)C(C)(C)Oc2ccc(Cl)cc2)cs1	64.8% (active)
O=C(NCCN1CCOCC1)c1ccc(/C=C2\Sc3ccccc3N(Cc3ccc(F)cc3)C2=O)cc1	70.2% (active)
Cc1cccc2[nH]c(CN(C)C(=O)C3CCC(=O)N(CCc4ccccc4)C3)nc12 (stereo unspecified)	-20.8% (inactive)
CCc1c(-c2ccccc2OC)ncn1CCc1ccccc1OC	14.3% (inactive)
CC(C)(C)NC(=O)C(CCc1ccccc1)n1c(=O)c(-c2ccccc2)nc2ccccc21 (stereo unspecified)	-53.9% (inactive)
O=C1C(Sc2cccc(F)c2)=C[C@@]2(O)CC[C@@H](O)[C@]1(Sc1cccc(F)c1)[C@H]2O	1.99% (inactive)
CN1CCN(CCC(=O)N/N=C/C=C2\N(C)c3ccccc3C2(C)C)CC1	28.4% (inactive)
CCCNC(=S)N1CCCC(c2nc3ccccc3[nH]2)C1 (stereo unspecified)	1.96% (inactive)
O=C(NCc1cccc(Cl)c1)C1CCN(c2nnc(N3CCCC3=O)s2)CC1	1.44% (inactive)
COc1ccc(-c2nn(-c3ccccc3)cc2C(=O)Nc2nccs2)cc1OC	71.3% (active)
CC(NC(=O)c1ccccc1)C(=O)OCC(=O)Nc1cccc(S(=O)(=O)N2CCCC2)c1 (stereo unspecified)	-4.21% (inactive)
Cc1ccc([C@@H]2CC=C(C(=O)O)[C@H](c3cccc(Cl)c3)N2S(=O)(=O)c2ccc(C)cc2)cc1	29.7% (inactive)
C/C(=N/O)c1ccc(N2C(=O)C3C4C=CC(C3C2=O)C2C3C(=O)N(c5ccc(/C(C)=N/O)cc5)C(=O)C3C42)cc1 (stereo unspecified)	-2.86% (inactive)
CC(C)c1c(C(=O)N/N=C/c2ccccc2C(=O)O)nnn1-c1nonc1N	-11.8% (inactive)
CCOc1ccc(-n2cnc3c(=O)[nH]c(N)nc32)cc1	0.45% (inactive)
COc1ccc(CC(=O)Nc2c(C(N)=O)oc3ccccc23)cc1	62.3% (active)
CCOc1ccc(NC(=O)[C@H](C)NC(=O)C2CC(=O)N(c3ccc(OC)cc3)C2)cc1 (stereo partly specified)	-34.6% (inactive)
CC(C)n1ncc2c(C(=O)Nc3ccc(CC#N)cc3)cc(C3CC3)nc21	35.5% (inactive)

From PubChem BioAssay AID624466 (The Scripps Research Institute Molecular Screening Center, 2012)
